The text below walks through data of ChEMBL document CHEMBL1135639, “Array-based structure and gene expression relationship study of antitumor sulfonamides including N-[2-[(4-hydroxyphenyl)amino]-3-pyridinyl]-4-methoxybenzenesulfonamide and N-(3-chloro-7-indolyl)-1,4-benzenedisulfonamide” (J Med Chem, 2002).

Where “and” joins values, the source holds several entries; their conditions need not be identical. Equal entries are not always repeated.

One assay has as its target Tubulin (Bos taurus, UniProt Q6B856+Q862L2+Q862F3). The assay can be described thus: Inhibitory activity against tubulin polymerization. It counts as functional. The method, boiled down: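 Bovine brain microtubule protein (1 mg/mL) in 0.1 M MES, 1 mM EGTA, 0.5 mM MgCl2, pH 6.8, with 5% DMSO final. Compound at 0.30–100 µM, held 30 min at 4 °C, then warmed to 37 °C with 1 mM GTP. Turbidity followed at 350 nm; the 30 min value is plotted against log concentration. IC50 by least squares, triplicate.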

Assay [1] deals with HCT-116. The assay can be described thus: Effective concentration to inhibit cell proliferation by 50% relative to untreated control cell after 72 hr of continuous exposure in HCT116-C9 cell line. The following applies: Homo sapiens, HCT-116, 72 h. Format: functional, cell-based.
Assay [2] deals with P388. The assay can be described thus: Effective concentration to inhibit cell proliferation by 50% relative to untreated control cell after 72 hr of continuous exposure in P388/4.0 r-M cell line. Format: functional, cell-based. The following applies: Mus musculus, P388, 72 h.
For assay [3], the system named is P388. The assay can be described thus: Effective concentration to inhibit cell proliferation by 50% relative to untreated control cell after 72 hr of continuous exposure in P388 cell line. Format: functional, cell-based. To be noted: Mus musculus, P388, 72 h.
Assay [4] deals with HCT-116. The assay can be described thus: Effective concentration to inhibit cell proliferation by 50% relative to untreated control cell after 72 hr of continuous exposure in HCT116-C9 -C1cell line. Format: functional, cell-based. To be noted: Homo sapiens, HCT-116, 72 h.
Assay [5] can be described thus: Relative resistance value as the ratio of IC50 for the resistant cell line to that of parental cell line. It counts as functional. In a few lines:
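Ratio of MTT IC50 (72 h exposure) in the resistant subclone to that in the parental line: P388/4.0r-M versus P388, and HCT116-C9-C1 versus HCT116-C9. IC50s come from two triplicate runs each.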

`NS(=O)(=O)c1ccc(S(=O)(=O)Nc2cccc3cc[nH]c23)cc1`: on Tubulin, the IC50 is above 100000 nM.

On to `COc1ccc(S(=O)(=O)Nc2cccc3c(Cl)c[nH]c23)cc1`, for which the IC50 in the assay with HCT-116 [1] was found to be 370 nM; on Tubulin, 9500 nM; in the assay on P388 [2], 1200 nM; in the assay on P388 [3], 1200 nM; in the assay with HCT-116 [4], 2200 nM.

Molecule `N#Cc1ccc(S(=O)(=O)Nc2cccc3c(Cl)c[nH]c23)cc1` displayed an IC50 at Tubulin above 100000 nM.

For `COc1ccc(S(=O)(=O)Nc2cccc3cc(Cl)[nH]c23)cc1`, the IC50 at Tubulin worked out at 2100 nM.

As to `NS(=O)(=O)c1ccc(C(=O)Nc2cccc3c(Cl)c[nH]c23)cc1`, the IC50 on Tubulin is above 100000 nM.

For the molecule `COc1ccc(S(=O)(=O)Nc2cccnc2Nc2ccc(O)cc2)cc1` [ABT-751], the IC50 in the assay on HCT-116 [1] is 900 nM; against Tubulin, 2200 nM; in the assay on P388 [2], 15000 nM; in the assay on P388 [3], 190 nM; with HCT-116 [4], 960 nM.

`NS(=O)(=O)c1ccc(S(=O)(=O)Nc2cccc3c(Cl)c[nH]c23)cc1` [INDISULAM]: the Relative resistance in assay [5] is 0.97 and 1.4. For the same molecule, the IC50 in the assay with HCT-116 [1] is 210 nM; against Tubulin, above 100000 nM; with P388 [2], 590 nM; in the assay on P388 [3], 610 nM; in the assay with HCT-116 [4], 29000 nM.

The IC50 is the concentration that inhibits the measured activity by half. Low values mean greater potency in that assay, high ones weaker potency in that assay.
